# Test results: ChEMBL document CHEMBL2424622, “Development of amino-pyrimidine inhibitors of c-Jun N-terminal kinase (JNK): kinase profiling guided optimization of a 1,2,3-benzotriazole lead” (Bioorg Med Chem Lett, 2013)
# How the values were obtained:
# [1] = molecular target: Activated CDC42 kinase 1 (Homo sapiens) (UniProt Q07912); test: Competitive binding affinity to TNK2 (unknown origin) at 10 uM in presence of ATP relative to control
# [2] = molecular target: Cyclin-dependent kinase 19 (Homo sapiens) (UniProt Q9BWU1); test: Competitive binding affinity to CDK19 (unknown origin) at 10 uM in presence of ATP relative to control
# [3] = molecular target: Cyclin-dependent kinase 11B (Homo sapiens, UniProt P21127); test: Competitive binding affinity to CDC2L1 (unknown origin) at 10 uM in presence of ATP relative to control
# In short: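 In vitro ATP-site competition binding format, run as one member of a diverse 128-kinase profiling panel. Each compound was tested at a single concentration across the whole panel.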
# [4] = molecular target: T1, Testis-specific serine/threonine-protein kinase 1 (Homo sapiens) (UniProt Q9BXA7); test: Competitive binding affinity to TSSK1 (unknown origin) at 10 uM in presence of ATP relative to control
# T1 sequence (whole entry): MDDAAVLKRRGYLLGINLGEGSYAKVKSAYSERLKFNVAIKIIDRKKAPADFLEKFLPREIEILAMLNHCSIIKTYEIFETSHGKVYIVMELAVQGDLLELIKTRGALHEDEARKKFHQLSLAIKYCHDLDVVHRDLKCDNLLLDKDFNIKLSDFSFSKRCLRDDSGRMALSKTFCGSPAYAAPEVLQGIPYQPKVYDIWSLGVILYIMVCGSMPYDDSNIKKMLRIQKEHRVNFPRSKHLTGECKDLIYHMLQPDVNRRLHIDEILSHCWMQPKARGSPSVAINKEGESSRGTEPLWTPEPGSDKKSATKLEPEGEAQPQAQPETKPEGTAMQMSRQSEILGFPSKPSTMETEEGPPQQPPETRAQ
# [5] = molecular target: Myosin-IIIa (Homo sapiens) (UniProt Q8NEV4); test: Competitive binding affinity to MYO3A (unknown origin) at 10 uM in presence of ATP relative to control
# [6] = molecular target: BDNF/NT-3 growth factors receptor (Homo sapiens) (UniProt Q16620); test: Competitive binding affinity to TRKB (unknown origin) at 10 uM in presence of ATP relative to control
# [7] = molecular target: Mitogen-activated protein kinase 3 (Homo sapiens, UniProt P27361); test: Competitive binding affinity to ERK1 (unknown origin) at 10 uM in presence of ATP relative to control
# In short: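 In vitro ATP-site competition binding assay, part of profiling against a diverse panel of 128 kinases. Each compound was tested at a single concentration of 10 µM. Kinome selectivity was summarized as S15 selectivity scores.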
# [8] = molecular target: Cyclin-dependent kinase 7 (Homo sapiens, UniProt P50613); test: Competitive binding affinity to CDK7 (unknown origin) at 10 uM in presence of ATP relative to control
# [9] = molecular target: Activin receptor type-2B (Homo sapiens) (UniProt Q13705); test: Competitive binding affinity to ACVR2B (unknown origin) at 10 uM in presence of ATP relative to control
# [10] = tested on: Receptor-type tyrosine-protein kinase FLT3 (Homo sapiens), P36888 [UNDEFINED MUTATION]; test: Competitive binding affinity to FLT3 ITD mutant (unknown origin) at 10 uM in presence of ATP relative to control
# [11] = molecular target: Serine/threonine-protein kinase 32B (Homo sapiens) (UniProt Q9NY57); test: Competitive binding affinity to YANK2 (unknown origin) at 10 uM in presence of ATP relative to control
# Homo sapiens = species on record: Homo sapiens; test: Competitive binding affinity to EGFR S752 to I759 deletion mutant (unknown origin) at 10 uM in presence of ATP relative to control
# [12] = molecular target: cAMP-dependent protein kinase catalytic subunit beta (Homo sapiens) (UniProt P22694); test: Competitive binding affinity to PKAC-beta (unknown origin) at 10 uM in presence of ATP relative to control
# In short: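 In vitro ATP-site competition binding assay across a diverse panel of 128 kinases, with compound tested at a single concentration. Kinase selectivity scores (S15) were calculated from the panel profiles.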
# [13] = molecular target: T2, Ankyrin repeat and protein kinase domain-containing protein 1 (Homo sapiens) (UniProt Q8NFD2); test: Competitive binding affinity to ANKK1 (unknown origin) at 10 uM in presence of ATP relative to control
# T2 sequence (whole entry): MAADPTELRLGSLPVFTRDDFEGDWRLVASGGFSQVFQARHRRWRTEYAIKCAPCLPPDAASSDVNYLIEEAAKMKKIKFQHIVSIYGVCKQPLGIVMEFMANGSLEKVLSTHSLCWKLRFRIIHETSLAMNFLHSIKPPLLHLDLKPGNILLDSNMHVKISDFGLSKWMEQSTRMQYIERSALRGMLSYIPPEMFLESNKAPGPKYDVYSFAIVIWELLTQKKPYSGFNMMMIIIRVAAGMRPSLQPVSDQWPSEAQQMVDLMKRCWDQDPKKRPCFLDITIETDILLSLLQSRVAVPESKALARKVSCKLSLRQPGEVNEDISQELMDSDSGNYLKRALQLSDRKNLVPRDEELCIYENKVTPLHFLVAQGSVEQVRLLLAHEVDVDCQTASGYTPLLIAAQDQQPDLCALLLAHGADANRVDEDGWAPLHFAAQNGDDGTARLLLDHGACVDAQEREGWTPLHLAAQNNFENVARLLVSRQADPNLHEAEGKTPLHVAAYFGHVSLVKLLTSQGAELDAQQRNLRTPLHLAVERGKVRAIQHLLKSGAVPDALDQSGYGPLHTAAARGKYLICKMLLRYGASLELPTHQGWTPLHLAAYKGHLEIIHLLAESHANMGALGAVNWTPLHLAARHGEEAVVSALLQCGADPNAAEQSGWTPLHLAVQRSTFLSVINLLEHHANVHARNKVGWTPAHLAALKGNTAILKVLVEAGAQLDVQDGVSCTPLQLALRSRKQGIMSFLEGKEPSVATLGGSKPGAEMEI
# Sequence of Myosin-IIIa (Homo sapiens) (Q8NEV4 whole entry): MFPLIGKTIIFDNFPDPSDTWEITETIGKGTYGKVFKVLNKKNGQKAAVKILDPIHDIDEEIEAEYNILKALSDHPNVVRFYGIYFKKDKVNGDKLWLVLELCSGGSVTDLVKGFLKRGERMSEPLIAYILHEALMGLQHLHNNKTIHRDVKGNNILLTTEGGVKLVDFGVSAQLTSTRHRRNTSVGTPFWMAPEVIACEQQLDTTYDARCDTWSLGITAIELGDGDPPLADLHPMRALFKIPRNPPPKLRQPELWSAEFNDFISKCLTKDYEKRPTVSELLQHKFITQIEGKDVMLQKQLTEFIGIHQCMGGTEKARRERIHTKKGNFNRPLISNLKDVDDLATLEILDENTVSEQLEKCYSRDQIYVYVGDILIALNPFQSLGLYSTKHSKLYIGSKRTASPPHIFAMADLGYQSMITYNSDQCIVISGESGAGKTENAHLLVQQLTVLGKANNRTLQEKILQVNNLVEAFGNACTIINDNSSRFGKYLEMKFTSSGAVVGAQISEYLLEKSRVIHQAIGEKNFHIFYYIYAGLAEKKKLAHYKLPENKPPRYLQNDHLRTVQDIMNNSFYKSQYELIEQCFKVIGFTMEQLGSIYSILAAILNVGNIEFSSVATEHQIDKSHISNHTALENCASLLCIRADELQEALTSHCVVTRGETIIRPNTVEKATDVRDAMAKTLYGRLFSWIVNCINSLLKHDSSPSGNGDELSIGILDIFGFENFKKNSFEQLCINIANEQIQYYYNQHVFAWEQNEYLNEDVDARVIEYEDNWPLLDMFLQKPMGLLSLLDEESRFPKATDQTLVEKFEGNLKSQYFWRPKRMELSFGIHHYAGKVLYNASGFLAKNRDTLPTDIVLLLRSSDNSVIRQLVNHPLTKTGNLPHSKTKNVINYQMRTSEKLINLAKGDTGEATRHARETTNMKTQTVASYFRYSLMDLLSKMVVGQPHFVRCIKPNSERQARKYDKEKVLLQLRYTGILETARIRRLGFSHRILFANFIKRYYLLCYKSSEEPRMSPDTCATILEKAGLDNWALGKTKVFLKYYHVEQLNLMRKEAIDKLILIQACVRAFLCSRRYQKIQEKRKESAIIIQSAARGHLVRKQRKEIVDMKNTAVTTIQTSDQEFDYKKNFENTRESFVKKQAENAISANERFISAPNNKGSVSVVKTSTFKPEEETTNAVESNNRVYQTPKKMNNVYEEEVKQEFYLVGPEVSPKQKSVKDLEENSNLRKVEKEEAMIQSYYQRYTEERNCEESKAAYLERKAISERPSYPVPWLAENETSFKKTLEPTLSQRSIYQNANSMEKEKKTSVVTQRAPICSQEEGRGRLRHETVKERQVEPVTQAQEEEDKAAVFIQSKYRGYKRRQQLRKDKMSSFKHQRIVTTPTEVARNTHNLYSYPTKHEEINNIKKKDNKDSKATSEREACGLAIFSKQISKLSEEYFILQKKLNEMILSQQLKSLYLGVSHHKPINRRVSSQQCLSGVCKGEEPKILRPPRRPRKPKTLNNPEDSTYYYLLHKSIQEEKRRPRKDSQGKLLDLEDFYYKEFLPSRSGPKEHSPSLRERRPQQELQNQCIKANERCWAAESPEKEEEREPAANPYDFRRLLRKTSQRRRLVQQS
# Sequence of Receptor-type tyrosine-protein kinase FLT3 (Homo sapiens), P36888 [UNDEFINED MUTATION] (P36888 whole entry, looked up, change not shown): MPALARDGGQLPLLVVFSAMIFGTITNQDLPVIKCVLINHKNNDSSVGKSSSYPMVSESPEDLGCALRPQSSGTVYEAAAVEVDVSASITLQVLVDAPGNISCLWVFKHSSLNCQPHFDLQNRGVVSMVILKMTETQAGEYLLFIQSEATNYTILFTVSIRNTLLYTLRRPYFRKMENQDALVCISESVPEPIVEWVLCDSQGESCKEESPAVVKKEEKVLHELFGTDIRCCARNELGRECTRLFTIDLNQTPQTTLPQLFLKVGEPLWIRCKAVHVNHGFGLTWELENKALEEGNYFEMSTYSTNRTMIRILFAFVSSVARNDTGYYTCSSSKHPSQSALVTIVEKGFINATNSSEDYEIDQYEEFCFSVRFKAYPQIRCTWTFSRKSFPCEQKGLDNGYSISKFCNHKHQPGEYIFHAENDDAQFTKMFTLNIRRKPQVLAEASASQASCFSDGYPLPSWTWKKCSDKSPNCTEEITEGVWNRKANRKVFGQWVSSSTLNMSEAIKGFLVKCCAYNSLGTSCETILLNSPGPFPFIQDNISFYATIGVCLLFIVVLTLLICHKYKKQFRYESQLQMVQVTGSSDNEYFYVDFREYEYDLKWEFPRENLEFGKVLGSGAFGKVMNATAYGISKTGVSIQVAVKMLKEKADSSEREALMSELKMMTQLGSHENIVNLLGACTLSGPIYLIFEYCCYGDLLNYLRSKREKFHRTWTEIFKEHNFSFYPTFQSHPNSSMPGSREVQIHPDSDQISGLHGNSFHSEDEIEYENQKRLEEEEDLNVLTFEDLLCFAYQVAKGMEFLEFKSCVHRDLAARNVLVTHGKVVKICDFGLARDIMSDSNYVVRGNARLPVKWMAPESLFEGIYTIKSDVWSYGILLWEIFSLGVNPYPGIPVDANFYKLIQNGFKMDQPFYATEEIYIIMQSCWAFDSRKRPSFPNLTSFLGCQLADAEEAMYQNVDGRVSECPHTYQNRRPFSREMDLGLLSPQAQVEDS
# Sequence of Serine/threonine-protein kinase 32B (Homo sapiens) (Q9NY57 whole entry): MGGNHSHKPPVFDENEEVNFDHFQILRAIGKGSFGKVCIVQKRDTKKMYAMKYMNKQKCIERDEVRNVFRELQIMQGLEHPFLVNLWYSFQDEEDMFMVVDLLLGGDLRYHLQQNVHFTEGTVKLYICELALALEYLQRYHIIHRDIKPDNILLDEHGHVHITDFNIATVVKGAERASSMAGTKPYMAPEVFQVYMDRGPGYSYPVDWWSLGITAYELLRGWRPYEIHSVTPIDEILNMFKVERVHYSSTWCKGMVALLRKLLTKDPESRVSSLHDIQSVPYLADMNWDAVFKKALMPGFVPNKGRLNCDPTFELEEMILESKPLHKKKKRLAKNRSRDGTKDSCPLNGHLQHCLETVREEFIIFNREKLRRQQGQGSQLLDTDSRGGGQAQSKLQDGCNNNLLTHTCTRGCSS
# Sequence of Cyclin-dependent kinase 11B (P21127 whole entry): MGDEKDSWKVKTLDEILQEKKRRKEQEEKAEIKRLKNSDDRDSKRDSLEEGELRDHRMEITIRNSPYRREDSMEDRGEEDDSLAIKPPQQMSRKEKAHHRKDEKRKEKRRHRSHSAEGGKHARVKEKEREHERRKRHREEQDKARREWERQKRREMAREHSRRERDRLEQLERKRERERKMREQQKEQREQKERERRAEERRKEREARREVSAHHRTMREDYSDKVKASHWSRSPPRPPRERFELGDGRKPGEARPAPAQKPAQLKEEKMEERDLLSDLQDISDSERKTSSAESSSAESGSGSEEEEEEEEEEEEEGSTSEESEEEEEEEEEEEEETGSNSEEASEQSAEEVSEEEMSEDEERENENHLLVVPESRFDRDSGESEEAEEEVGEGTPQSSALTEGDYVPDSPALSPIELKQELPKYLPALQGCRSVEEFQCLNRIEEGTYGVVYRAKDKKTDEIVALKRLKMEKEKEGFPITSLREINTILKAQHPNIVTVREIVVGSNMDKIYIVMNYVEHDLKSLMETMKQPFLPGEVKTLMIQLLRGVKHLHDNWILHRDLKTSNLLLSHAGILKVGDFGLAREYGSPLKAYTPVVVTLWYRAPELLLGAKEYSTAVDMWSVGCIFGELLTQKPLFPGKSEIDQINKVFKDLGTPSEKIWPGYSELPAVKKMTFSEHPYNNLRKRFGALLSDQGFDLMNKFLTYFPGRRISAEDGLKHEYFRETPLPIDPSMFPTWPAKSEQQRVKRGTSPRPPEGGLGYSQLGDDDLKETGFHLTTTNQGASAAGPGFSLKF
# Sequence of Cyclin-dependent kinase 7 (P50613 whole entry): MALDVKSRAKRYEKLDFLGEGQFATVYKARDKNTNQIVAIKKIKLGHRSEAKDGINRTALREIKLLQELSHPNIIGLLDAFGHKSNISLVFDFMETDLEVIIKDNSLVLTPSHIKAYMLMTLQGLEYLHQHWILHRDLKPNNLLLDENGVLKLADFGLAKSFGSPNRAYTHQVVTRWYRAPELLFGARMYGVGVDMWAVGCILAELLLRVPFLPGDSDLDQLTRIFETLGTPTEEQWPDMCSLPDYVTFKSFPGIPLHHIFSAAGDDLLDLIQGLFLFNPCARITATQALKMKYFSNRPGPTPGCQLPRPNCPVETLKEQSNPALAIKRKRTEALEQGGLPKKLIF
# Sequence of Cyclin-dependent kinase 19 (Homo sapiens) (Q9BWU1 whole entry, looked up): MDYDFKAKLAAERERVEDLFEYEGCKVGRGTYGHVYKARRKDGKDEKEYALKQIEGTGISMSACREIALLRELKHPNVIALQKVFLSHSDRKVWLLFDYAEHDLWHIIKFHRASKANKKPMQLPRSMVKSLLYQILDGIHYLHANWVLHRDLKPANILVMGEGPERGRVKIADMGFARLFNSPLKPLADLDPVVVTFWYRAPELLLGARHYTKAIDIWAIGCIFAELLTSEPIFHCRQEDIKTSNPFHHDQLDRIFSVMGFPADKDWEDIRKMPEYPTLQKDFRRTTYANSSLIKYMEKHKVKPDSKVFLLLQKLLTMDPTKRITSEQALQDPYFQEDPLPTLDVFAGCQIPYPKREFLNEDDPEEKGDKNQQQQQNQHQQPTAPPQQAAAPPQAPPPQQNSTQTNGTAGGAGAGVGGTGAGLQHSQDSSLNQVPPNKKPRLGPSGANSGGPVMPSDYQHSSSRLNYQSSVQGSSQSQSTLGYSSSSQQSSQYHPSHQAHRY
# Sequence of Mitogen-activated protein kinase 3 (P27361 whole entry): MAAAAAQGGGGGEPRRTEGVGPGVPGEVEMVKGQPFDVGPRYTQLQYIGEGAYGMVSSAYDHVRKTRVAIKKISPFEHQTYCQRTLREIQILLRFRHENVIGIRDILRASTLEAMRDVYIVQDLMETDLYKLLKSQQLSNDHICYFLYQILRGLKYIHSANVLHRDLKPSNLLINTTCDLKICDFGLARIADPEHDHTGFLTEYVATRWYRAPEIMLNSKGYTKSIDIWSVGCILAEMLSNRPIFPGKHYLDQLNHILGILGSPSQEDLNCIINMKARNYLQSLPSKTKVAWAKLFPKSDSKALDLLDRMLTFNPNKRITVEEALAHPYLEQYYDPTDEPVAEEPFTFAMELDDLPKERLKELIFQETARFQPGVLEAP
SMILES,inhibition [1] [%],inhibition [2] [%],inhibition [3] [%],inhibition [4] [%],inhibition [5] [%],inhibition [6] [%],inhibition [7] [%],inhibition [8] [%],inhibition [9] [%],inhibition [10] [%],inhibition [11] [%],inhibition (Homo sapiens) [%],inhibition [12] [%],inhibition [13] [%]
O[C@H]1CC[C@H](Nc2nccc(-n3ccc4ccccc43)n2)CC1,< 50,70,97,< 50,< 50,< 50,< 50,83,< 50,< 50,< 50,< 50,< 50,< 50
CS(=O)(=O)CCCOc1cccc2c1ccn2-c1ccnc(N[C@H]2CC[C@H](C(=O)N3CCC(O)CC3)CC2)n1,–,–,> 85,–,–,–,> 85,> 85,–,–,–,–,–,–
O[C@H]1CC[C@H](Nc2nccc(-n3nnc4ccccc43)n2)CC1,< 50,82,100,< 50,< 50,< 50,< 50,92,74,98,< 50,< 50,< 50,69

# Now from value to molecule:
inhibition [1] [%],inhibition [2] [%],inhibition [3] [%],inhibition [4] [%],inhibition [5] [%],inhibition [6] [%],inhibition [7] [%],inhibition [8] [%],inhibition [9] [%],inhibition [10] [%],inhibition [11] [%],inhibition (Homo sapiens) [%],inhibition [12] [%],inhibition [13] [%],SMILES
< 50,< 50,97,< 50,< 50,< 50,< 50,81,< 50,100,< 50,< 50,< 50,< 50,O[C@H]1CC[C@H](Nc2nccc(-n3ncc4ccccc43)n2)CC1
< 50,–,–,–,–,100,80,–,< 50,100,< 50,< 50,< 50,–,O[C@H]1CC[C@H](Nc2nccc(-c3n[nH]c4ccccc34)n2)CC1
